This note sets out measurements from PMC4161153 (Journal of Medicinal Chemistry, 2014).

Tested on in one data set: not listed separately
In words: Chemical stability of the free base. The note with it: rapid formation of overoxidized 3-ol derivative 5 via autoxidation. It counts as physicochemical.
As to `CCCCC1C(N)=Nc2ccccc21.Cl` (stereo not drawn) [Compound 4], the “Stability of the compound (free base)” value is “exceedingly unstable”.

The subject of a further data set is natural killer lymphocytes. Nature of the data set: CD69 upregulation by flow cytometry in whole human blood. It counts as cell-based. Conditions: overnight 37 °C, CD3–CD56+ cells, Figure 4. In a few lines: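 Heparin-anticoagulated whole blood from healthy volunteers was incubated overnight at 37 °C with graded concentrations of test compound, a TLR7-agonist reference or medium. Cells were stained for 30 min at 37 °C in the dark with CD3-PE, CD56-APC and CD69-PE-Cy7. Erythrocytes were lysed and leukocytes fixed in one step. CD69 was read on CD3⁻CD56⁺ NK cells from 100,000 gated events.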
For orientation: In flow cytometry, cells or beads pass a laser one at a time.
Turning to `CCCCCn1c(N)nc2c(C)cccc21` [Compound 31a, 4-Methyl-1-pentyl-1H-benzo[d]imidazol-2-amine], the “CD69 upregulation in NK lymphocytes” value is “complete absence of CD69 upregulation”.

Another data set concerns the target T1, human TLR8 (Homo sapiens, UniProt Q9NR97).
T1 sequence (Q9NR97 27-1041): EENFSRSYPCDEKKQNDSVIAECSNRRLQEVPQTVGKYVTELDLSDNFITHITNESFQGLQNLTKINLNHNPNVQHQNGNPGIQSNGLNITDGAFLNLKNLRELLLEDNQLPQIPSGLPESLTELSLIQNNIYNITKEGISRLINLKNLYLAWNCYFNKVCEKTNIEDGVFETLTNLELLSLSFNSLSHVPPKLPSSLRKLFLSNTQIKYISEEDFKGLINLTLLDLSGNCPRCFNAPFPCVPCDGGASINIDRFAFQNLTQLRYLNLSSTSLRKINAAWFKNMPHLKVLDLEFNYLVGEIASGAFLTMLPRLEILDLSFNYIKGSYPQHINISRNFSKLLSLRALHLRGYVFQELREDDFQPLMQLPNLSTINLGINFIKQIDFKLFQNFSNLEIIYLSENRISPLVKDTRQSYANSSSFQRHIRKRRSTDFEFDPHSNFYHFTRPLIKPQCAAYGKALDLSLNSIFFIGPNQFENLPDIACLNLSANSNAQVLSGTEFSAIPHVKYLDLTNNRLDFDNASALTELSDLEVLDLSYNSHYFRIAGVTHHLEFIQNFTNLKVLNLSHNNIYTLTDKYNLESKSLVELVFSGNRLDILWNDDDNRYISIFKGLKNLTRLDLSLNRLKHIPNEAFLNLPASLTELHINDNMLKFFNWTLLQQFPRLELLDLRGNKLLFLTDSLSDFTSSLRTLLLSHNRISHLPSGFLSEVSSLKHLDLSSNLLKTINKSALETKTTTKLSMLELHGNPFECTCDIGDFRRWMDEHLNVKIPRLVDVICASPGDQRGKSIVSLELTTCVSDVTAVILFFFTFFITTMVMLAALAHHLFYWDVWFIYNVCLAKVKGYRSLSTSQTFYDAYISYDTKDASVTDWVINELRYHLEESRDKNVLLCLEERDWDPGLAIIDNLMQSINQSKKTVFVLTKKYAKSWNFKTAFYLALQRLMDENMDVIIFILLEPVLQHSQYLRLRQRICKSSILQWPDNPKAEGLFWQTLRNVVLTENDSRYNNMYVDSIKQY
In words: Human TLR8-specific reporter gene assay. Format: cell-based. Conditions: HEK293 cells, NF-κB induction. On the technique in general: Reporter assays use an easily measured gene product as a stand-in for the process of interest.
As for `Nc1nc2ccccc2n1Cc1ccccc1` [Compound 8d, 1-Benzyl-1H-benzo[d]imidazol-2-amine], the “hTLR8 Agonistic Activity (EC50)” value is recorded as “neither 8d nor 8f were active”.
The same measure, in the same setting: then `NCc1cccc(Cn2c(N)nc3ccccc32)c1` [Compound 8f, 1-(3-(Aminomethyl)benzyl)-1H-benzo[d]imidazol-2-amine], with “neither 8d nor 8f were active”.
As for `CCCCOC(=O)n1c(N)nc2ccccc21` [Compound 9, Butyl 2-amino-1H-benzo[d]imidazole-1-carboxylate], the “hTLR8 Agonistic Activity (EC50)” value is listed as “completely abrogated activity”.
`CCCCCn1c(NC(C)=O)nc2ccccc21` [Compound 10, N-(1-Pentyl-1H-benzo[d]imidazol-2-yl)acetamide]: the “hTLR8 Agonistic Activity (EC50)” value is listed as “completely abrogated activity”.
Still for that read-out and setting: then `CCCCCn1c(N)nc2c(-c3ccccc3)cccc21` [Compound 31l, 1-Pentyl-4-phenyl-1H-benzo[d]imidazol-2-amine], with “abrogated activity”; and `CCCCCn1c(N)nc2c(Cc3ccccc3)cccc21` [Compound 31m, 4-Benzyl-1-pentyl-1H-benzo[d]imidazol-2-amine], with “abrogated activity”.
On the same count and under the same terms, then `CCCCCn1c(N)nc2c(OCc3ccccc3)cccc21` [Compound 35, 4-Benzyloxy-1-pentyl-1H-benzoimidazol-2-ylamine], with “abrogated activity”.
